ChEMBL document CHEMBL1821613, “Synthesis and evaluation of 5-substituted 2'-deoxyuridine monophosphate analogues as inhibitors of flavin-dependent thymidylate synthase in Mycobacterium tuberculosis” (J Med Chem, 2011)

Experiments:
[1] = target: T1, Thymidylate synthase ThyA (Mycobacterium tuberculosis, UniProt P9WFR9); test: Inhibition of Mycobacterium tuberculosis His-tagged ThyA-mediated dTMP synthesis expressed in BL21 (DE3) Escherichia coli RbCl cells after 30 mins by photometric assay
T1 sequence (P9WFR9 whole entry): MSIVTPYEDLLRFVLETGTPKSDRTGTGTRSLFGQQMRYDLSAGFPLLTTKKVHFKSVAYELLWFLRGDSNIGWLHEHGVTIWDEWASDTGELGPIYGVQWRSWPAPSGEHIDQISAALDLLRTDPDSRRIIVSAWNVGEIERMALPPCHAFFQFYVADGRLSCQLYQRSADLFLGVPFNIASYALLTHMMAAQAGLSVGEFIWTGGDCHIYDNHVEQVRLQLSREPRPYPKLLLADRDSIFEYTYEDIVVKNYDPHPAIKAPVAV

[2] = target: T2, Flavin-dependent thymidylate synthase (Mycobacterium tuberculosis) (UniProt P9WG57); test: Inhibition of Mycobacterium tuberculosis ThyX-mediated dTMP synthesis using [5-3H]dUMP as substrate at 50 uM after 10 mins by liquid scintillation counting
T2 sequence (whole entry): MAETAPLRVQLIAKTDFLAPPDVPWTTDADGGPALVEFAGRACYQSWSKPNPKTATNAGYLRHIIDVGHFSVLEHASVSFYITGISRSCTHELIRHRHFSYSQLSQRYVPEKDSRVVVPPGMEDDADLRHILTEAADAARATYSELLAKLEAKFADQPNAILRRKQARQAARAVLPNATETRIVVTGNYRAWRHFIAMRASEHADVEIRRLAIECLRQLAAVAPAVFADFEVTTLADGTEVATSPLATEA
Summary of the method: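 Compounds tested at a single 50 μM dose on purified M. tuberculosis ThyX with 20 μM mTHF, 10 μM FAD, 500 μM NADPH. [5-3H]dUMP (13 Ci/mmol, stock 2 μM) added to start, 10 min at room temperature, TCA/dUMP stop, charcoal cleanup, tritiated water counted by scintillation; percent inhibition relative to control.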

[3] = target: T3, Flavin-dependent thymidylate synthase (Mycobacterium tuberculosis, UniProt P9WG57); test: Inhibition of Mycobacterium tuberculosis ThyX-mediated dTMP synthesis using [5-3H]dUMP as substrate after 10 mins by liquid scintillation counting
T3 sequence (P9WG57 whole entry): T2 sequence (whole entry)
Summary of the method: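 Purified M. tuberculosis ThyX with 20 μM mTHF, 10 μM FAD and 500 μM NADPH; reaction started with [5-3H]dUMP (13 Ci/mmol, stock 2 μM), run 10 min at room temperature, stopped with TCA/dUMP. Unreacted substrate removed with activated charcoal (15 min on ice, then centrifugation); tritiated water in supernatant counted. IC50 from dose-response curves of percent activity versus control.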

SMILES	IC50 [1] [µM]	inhibition [2] [%]	IC50 [3] [µM]
O=c1[nH]c(=O)n([C@H]2C[C@H](O)[C@@H](COP(=O)(O)O)O2)cc1-c1ccc(F)cc1	> 50	74	10
N#C/C=C/c1cn([C@H]2C[C@H](O)[C@@H](COP(=O)(O)O)O2)c(=O)[nH]c1=O	> 50	81.3	7.4
O=C(Cc1ccccc1)NCC#Cc1cn([C@H]2C[C@H](O)[C@@H](COP(=O)(O)O)O2)c(=O)[nH]c1=O	> 50	86.9	7.3
CCCCCCNC(=O)NCC#Cc1cn([C@H]2C[C@H](O)[C@@H](COP(=O)(O)O)O2)c(=O)[nH]c1=O	> 50	90.9	4.84
CCCCCCCS(=O)(=O)NCC#Cc1cn([C@H]2C[C@H](O)[C@@H](COP(=O)(O)O)O2)c(=O)[nH]c1=O	> 50	84.7	6.93
CCCCCCCC(=O)NCC#Cc1cn([C@H]2C[C@H](O)[C@@H](COP(=O)(O)O)O2)c(=O)[nH]c1=O	> 50	92.8	0.91
CCCC(=O)NCC#Cc1cn([C@H]2C[C@H](O)[C@@H](COP(=O)(O)O)O2)c(=O)[nH]c1=O	> 50	72	26.2
O=c1[nH]c(=O)n([C@H]2C[C@H](O)[C@@H](COP(=O)(O)O)O2)cc1F	0.57	95.1	0.29
COc1cccc(-c2cn([C@H]3C[C@H](O)[C@@H](COP(=O)(O)O)O3)c(=O)[nH]c2=O)c1	> 50	16	> 50
CCCCCCCCCCC#Cc1cn([C@H]2C[C@H](O)[C@@H](COP(=O)(O)O)O2)c(=O)[nH]c1=O	> 50	82.6	27.8
CCCCCCCCCCC#Cc1cn([C@@H]2O[C@H](COP(=O)(O)O)[C@@H](O)[C@@H]2O)c(=O)[nH]c1=O	> 50	19	> 50
CCCCNC(=O)CCCCC#Cc1cn([C@H]2C[C@H](O)[C@@H](COP(=O)(O)O)O2)c(=O)[nH]c1=O	> 50	74.6	8.03
CCCCCC(=O)NCC#Cc1cn([C@H]2C[C@H](O)[C@@H](COP(=O)(O)O)O2)c(=O)[nH]c1=O	> 50	89.9	8.61
CCCCNC(=O)CCCCC#Cc1cn([C@@H]2O[C@H](COP(=O)(O)O)[C@@H](O)[C@@H]2O)c(=O)[nH]c1=O	> 50	21	> 50
